Results on six molecules are retold here after ChEMBL document CHEMBL3414496, “Synthesis and biological evaluation of novel 2-heteroarylimino-1,3-thiazolidin-4-ones as potential anti-tumor agents” (Eur J Med Chem, 2015).

SMILES strings stand for the structures. The source made the active and inactive calls. The rule behind the calls is not given here.

Test [1] has as its system HT-29. Kind of test: Induction of cell cycle arrest in human HT-29 cells assessed as accumulation at G0/G1 phase by propidium iodide staining based flow cytometry (reference value: 67.7 +/- 0.5%). Format: functional.
Test [2] has as its system HT-29. Kind of test: Induction of cell cycle arrest in human HT-29 cells assessed as accumulation at G2/M phase by propidium iodide staining based flow cytometry (reference value: 11.3 +/- 1%). It counts as functional. Background: In flow cytometry, cells or beads pass a laser one at a time.
The subject of test [3] is HT-29. Kind of test: Induction of Nrf2 expression in human HT-29 cells nuclei homogenates over 1 to 6 hrs by Western blotting method. It counts as functional, cell-based. Summed up:
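HT29 cells treated and fractionated, and nuclear homogenates immunoblotted with anti-Nrf2 (1:500) after SDS-PAGE and nitrocellulose transfer. Primary antibody overnight at 4°C, HRP secondary and chemiluminescence. Blots stripped and reprobed for GAPDH (1:10 000) for normalization, with the DMSO ratio set to 1.00. Representative of three independent experiments.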
(A western blot detects proteins with antibodies after separation by electrophoresis.)

The test system of test [4] is HT-29. Kind of test: Inhibition of cell growth in human HT-29 cells assessed as mitotic index ratio in absence of 1 mM ascorbic acid (reference value: 1). It counts as functional. Summed up:
(§1)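 HT29 cells treated daily from 48 h after seeding, over three days with daily medium changes, in 0.1% (v/v) DMSO vehicle. Cells trypsinised, mixed 1:1 with 0.04% trypan blue, and living cells counted by haemocytometer under microscope. Mitotic index is treated count relative to DMSO control. Triplicate determinations, two independent experiments, mean ± S.E.M.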

In test [5] the test system is HT-29. Kind of test: Inhibition of cell growth in human HT-29 cells assessed as mitotic index ratio in presence of 1 mM ascorbic acid (reference value: 1.08 +/- 0.04). It counts as functional.
The subject of test [6] is HT-29. Kind of test: Induction of HO1 expression in human HT-29 cells at 2.5 uM after 2 hrs by Western blotting method. Format: functional. Summed up:
(§2)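 HT29 whole-cell lysates in Hepes/KOH pH 7.5 with EDTA, KCl, NP40, DTT, protease inhibitors; 50 µg protein on 10–15% SDS-PAGE, nitrocellulose, overnight 4°C primary antibody (GCL 1:500, HO-1 1:1000), HRP secondary, chemiluminescence. Bands normalized to GAPDH (1:10 000), DMSO ratio set at 1.00; representative of three independent experiments.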

For test [7], the system named is HT-29. Kind of test: Induction of HO1 expression in human HT-29 cells at 2.5 uM after 4 hrs by Western blotting method. It counts as functional. Summed up: as §2
The subject of test [8] is HT-29. Kind of test: Induction of HO1 expression in human HT-29 cells at 2.5 uM after 6 hrs by Western blotting method. Format: functional. Summed up:
as §2

For test [9], the system named is HT-29. Kind of test: Induction of HO1 expression in human HT-29 cells at 2.5 uM after 24 hrs by Western blotting method. Format: functional. Summed up: as §2
The subject of test [10] is HT-29. Kind of test: Induction of GCL expression in human HT-29 cells at 2.5 uM after 2 hrs by Western blotting method. Format: functional. In outline:
as §2

Test [11] deals with HT-29. Put plainly: Induction of GCL expression in human HT-29 cells at 2.5 uM after 4 hrs by Western blotting method. Format: functional. In outline: as §2
Test [12] concerns HT-29. Put plainly: Induction of GCL expression in human HT-29 cells at 2.5 uM after 6 hrs by Western blotting method. Format: functional. Summed up: as §2
Test [13] concerns HT-29. Kind of test: Induction of GCL expression in human HT-29 cells at 2.5 uM after 24 hrs by Western blotting method. Format: functional. In outline: as §2
The subject of test [14] is HT-29. Put plainly: Induction of NQO1 expression in human HT-29 cells at 2.5 uM after 2 hrs by Western blotting method. It counts as functional. Summed up: (§3)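 Whole-cell lysates from treated HT29 cells in pH 7.5 Hepes/KOH buffer with EDTA, KCl, Igepal, DTT and protease inhibitors. 50 µg protein run on 10-15% SDS-PAGE and transferred to nitrocellulose. Probed overnight at 4°C with anti-HO-1 (1:1 000), anti-NQO1 (1:1 000) or anti-GCL (1:500), then HRP secondary for 45 min and chemiluminescence. Bands normalized to GAPDH (1:10 000), with the DMSO ratio set to 1.00. Representative of three experiments.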

In test [15] the test system is HT-29. Put plainly: Induction of NQO1 expression in human HT-29 cells at 2.5 uM after 4 hrs by Western blotting method. Format: functional. In outline: as §3
Test [16] relates to HT-29. Kind of test: Induction of NQO1 expression in human HT-29 cells at 2.5 uM after 6 hrs by Western blotting method. Format: functional. In outline:
as §3

Test [17] has as its system HT-29. Kind of test: Induction of NQO1 expression in human HT-29 cells at 2.5 uM after 24 hrs by Western blotting method. It counts as functional. In outline:
as §3

Test [18] has as its system HT-29. Put plainly: Growth inhibition of human HT-29 cells at 2.5 uM after 3 days by trypan blue dye exclusion assay. Format: functional. Conditions: HT-29, 72 h, read-out: GI. Summed up: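 HT29 cells treated 48 h after seeding, dosed daily with daily medium change over three days; drug diluted in DMSO, controls 0.1% (v/v) DMSO. Cells trypsinized, mixed 1:1 with 0.04% trypan blue, live cells counted by hematimeter. Reported as mitotic index (treated/DMSO count); triplicates from two independent experiments.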

The subject of test [19] is HT-29. Put plainly: Reduction in cell growth of human HT-29 cells at 2.5 uM after 3 days by trypan blue dye exclusion assay. Format: functional, cell-based. In outline: as §1
Test [20] deals with HT-29. Put plainly: Reduction in cell viability of human HT-29 cells assessed as reduction in living cell level at 2.5 uM after 24 to 48 hrs by DCF-DA and propidium iodide staining based flow cytometry. It counts as functional. In outline:
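HT29 cells treated two days after seeding, then loaded together with 50 µM DCF-DA and 25 µg/mL propidium iodide for 15 min at 37°C. Cells trypsinised, washed and resuspended in PBS; 30 000 cells per sample read by flow cytometry (FL-1, FL-3). Viable cells (PI-negative, DCF-positive) given as % of total events. Triplicates, two independent experiments.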

The subject of test [21] is HT-29. Put plainly: Induction of cell cycle arrest in human HT-29 cells assessed as accumulation at subG1 phase by propidium iodide staining based flow cytometry (reference value: 2.3 +/- 0.1%). Format: functional.
Test [22] relates to HT-29. Put plainly: Induction of redox status changes in human HT-29 cells assessed as ROS content in absence of 1 mM ascorbic acid by DCF-DA staining based fluorescence assay (reference value: 100%).
Test [23] concerns HT-29. Put plainly: Inhibition of cell growth in human HT-29 cells assessed as mitotic index ratio in presence of 1 mM ascorbic acid (reference value: 1.12 +/- 0.03). Format: functional.
Test [24] has as its system HT-29. Put plainly: Induction of HO1 expression in human HT-29 cells at 1.5 uM after 2 hrs by Western blotting method. Format: functional. In outline:
as §2

Test [25] concerns HT-29. Kind of test: Induction of ROS generation in human HT-29 cells at cytotoxic IC50 level after 1 hr by DCF-DA staining based fluorescence assay. Format: functional, cell-based. In outline:
(§4)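 HT29 cells treated two days after seeding, then loaded with 50 µM DCF-DA for 15 min at 37°C. Cells trypsinized, washed and resuspended in PBS, and 30 000 cells/sample read by flow cytometry (FL-1). Expressed as % of DMSO-treated cells; […] for 1 h served as positive control. Triplicates from three independent experiments.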

The test system of test [26] is HT-29. Kind of test: Induction of ROS generation in human HT-29 cells at cytotoxic IC50 level after 6 hrs by DCF-DA staining based fluorescence assay. It counts as functional, cell-based. Summed up: as §4
In test [27] the test system is HT-29. Put plainly: Induction of GCL expression in human HT-29 cells at 10 uM after 24 hrs by Western blotting method. Format: functional. Summed up: as §2
Test [28] has as its system HT-29. Kind of test: Induction of NQO1 expression in human HT-29 cells at 6.4 uM after 2 hrs by Western blotting method. Format: functional. Summed up:
as §3

For test [29], the system named is HT-29. Put plainly: Induction of NQO1 expression in human HT-29 cells at 6.4 uM after 6 hrs by Western blotting method. Format: functional. Summed up: as §3

As for `CN(C)c1ccc(/C=C2\S/C(=N\c3nc(-c4ccc(Cl)cc4)cs3)NC2=O)cc1`, the Activity in the test on HT-29 [1] came to 60.6%; in the test on HT-29 [2], 18.7%; in the test on HT-29 [21] it was 16.2%; in the test on HT-29 [22], 252.5%. Besides, in the test with HT-29 [3], the result was inactive. For the same molecule, the Ratio with HT-29 [4] is 0.13; in the test on HT-29 [5], 0.09. The “fold change (FC)” value with HT-29 [6] is recorded as 1; in the test on HT-29 [7], 1; with HT-29 [8], 1; in the test with HT-29 [9], 1; in the test on HT-29 [10], 0.98; with HT-29 [11], 0.99. The “fold change (FC)” value came out at 1.2 in the test with HT-29 [12]; 1.18 in the test with HT-29 [13]; 0.93 in the test on HT-29 [14]; 0.67 in the test on HT-29 [15]; 0.72 in the test on HT-29 [16]; 0.78 in the test with HT-29 [17]. Also, the inhibition of growth at 2.5 µM with HT-29 [18] amounted to 90%. For the same molecule, the inhibition entry in the test with HT-29 [19] and with HT-29 [20] was “Active” throughout.

Take `CN(C)c1ccc(/C=C2\S/C(=N\c3csc(-c4ccc(Cl)cc4)c3)NC2=O)cc1`: the outcome with HT-29 [3] was inactive. Besides, the Ratio in the test with HT-29 [4] and in the test on HT-29 [23] was 0.02 each time. The “fold change (FC)” value in the test with HT-29 [24] is 1. The Activity in the test on HT-29 [22] is on record as 177.8%.

For `COc1ccc(/C=C2\S/C(=N\c3csc(-c4ccc(Cl)cc4)c3)NC2=O)cc1OC`, the outcome with HT-29 [25] was Active. Further, the result in the test with HT-29 [26] was inactive. The Ratio in the test on HT-29 [4] and in the test on HT-29 [23] was 0.04 throughout. In the test with HT-29 [27], the “fold change (FC)” value is listed as 1.11. In addition, the Activity with HT-29 [22] was determined as 141.6%.

With `Cc1ccc(/C=C2\S/C(=N\c3csc(-c4ccc(Cl)cc4)c3)NC2=O)cc1`, the outcome in the test on HT-29 [3] was inactive. The Ratio in the test with HT-29 [4] and in the test with HT-29 [23] was 0.02 in each case. For the same molecule, the results for the “fold change (FC)” value with HT-29 [28] and with HT-29 [29] were 2.23 and 1.86, respectively. Besides, the Activity in the test with HT-29 [22] is reported as 172%.

As to `COc1ccc(/C=C2\S/C(=N\c3csc(-c4ccc(Cl)cc4)c3)NC2=O)cc1`, the outcome in the test with HT-29 [25] was Active. Besides, the result in the test with HT-29 [26] and in the test on HT-29 [3] was inactive. Also, the Ratio with HT-29 [4] and in the test with HT-29 [23] was 0.03 throughout. The Activity with HT-29 [22] amounted to 123.1%.

In the case of `COc1ccc(/C=C2\S/C(=N\c3nc(-c4ccc(Cl)cc4)cs3)NC2=O)cc1`, the Activity with HT-29 [1] is given as 58.7%; in the test with HT-29 [2] it was 24.1%; in the test on HT-29 [21] it was 20.9%. Also, the outcome in the test with HT-29 [3] was inactive. The “fold change (FC)” value was determined as 1 in the test on HT-29 [6]; 1 in the test on HT-29 [7]; 1 in the test on HT-29 [8]; 1 in the test with HT-29 [9]; 1.06 in the test on HT-29 [10]; 0.87 in the test on HT-29 [11]. Further, the “fold change (FC)” value in the test with HT-29 [12] was determined as 0.86; in the test on HT-29 [13], 0.98; in the test with HT-29 [14] it was 1.07; in the test with HT-29 [15], 0.85; with HT-29 [16], 0.96; in the test with HT-29 [17], 0.85. Further, the inhibition of growth at 2.5 µM in the test with HT-29 [18] is 90%. Moreover, the inhibition result in the test on HT-29 [19] and in the test with HT-29 [20] was “Active” in each case.
